Insulin prom up: MIN6 insulin promoter up-regulation; MIN6 insulin promoter-GFP reporter, high-content imaging; stronger effect = higher value; z-score at 5 µM; actives 0.3% (n = 190,000);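 active = z-score above 3 at 5 µM with at least 500 cells counted in the well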
SR-BI uptake up: enhances SR-BI lipid uptake from DiI-HDL | CHO ldlA[mSR-BI] cells, DiI-HDL uptake fluorescence, 3 h; 100 = double the neutral-control signal | activation, % at 12.5 µM | actives 0.096% (n = 320,000);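 active = mean replicate activation of at least 60% and every replicate at or above 60%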
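system = CHO ldlA[mSR-BI] cells, LDL receptor-null, SR-BI overexpressing | medium = Ham's F12 with 0.5% BSA, HEPES 25 mM, pH 7.4 | probe or stimulus = DiI-HDL 10 µg/mL | compound dosing = single-point compound dose | incubation = compound exposure 3 h, 37 °C | technique = DiI fluorescence, bottom read | read-out = cell-associated DiI fluorescence as measure of HDL uptake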
SR-BI HDL uptake: inhibitors of mouse SR-BI mediated HDL lipid uptake; Q61009; ldlA[mSR-BI] CHO cells, DiI-HDL uptake fluorescence, 3 h; inhibition, % at 12.5 µM; actives 0.96% (n = 320,000); AID 488896;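 active = mean replicate inhibition of at least 70% and a set share of replicates each scoring 70 or more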
HTR2A ag: activates the mouse 5-HT2A serotonin receptor | P35363 | CHO-K1 mHTR2A beta-arrestin complementation, luminescence; percent of 30 µM serotonin response | activation, % at 7.6 µM | actives 0.66% (n = 360,000);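 active = activation above a run cutoff, the mean activation of all tested compounds plus 3 SD, cut at about 14% in these data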
MIN6 prolif: MIN6 beta-cell proliferation induction. AID 2380. MIN6 cells proliferation, ATPlite luminescence, 48 h; cells starved in 0.2% serum; 100% = growth in 10% serum. actives 0.29% (n = 330,000). proliferation, % at 10 µM;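 active = compounds whose signal lies at least 3.5 SD above the mean of all wells on their plate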
Calb FLC: C. albicans growth modulation with fluconazole; actives 0.57% (n = 300,000); AID 1979; growth inhibition, % (no concentration beside the values); C. albicans CaCi-2 + fluconazole, Alamar Blue growth, 48 h;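 active = growth inhibition above about 58% in most replicates, limit read from the data, passing the limit was not always enough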;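 also: all wells also contain fluconazole at 8 µg/ml as a sub-toxic cotreatment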
OPRM1 ag: OPRM1 agonism in mouse HTR2A counterscreen; actives 5.3% (n = 2,300); U2OS OPRM1 beta-arrestin PathHunter, luminescence; DMSO 0%, DAMGO 9.3 µM 100%; activation, % at 9.3 µM; shares compounds with HTR2A ag; AID 624380;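 active = mean activation above the mean of DMSO-only wells plus 3 SD, cut at about 0.5% in these data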
Target sequence (P35372 whole entry, looked up): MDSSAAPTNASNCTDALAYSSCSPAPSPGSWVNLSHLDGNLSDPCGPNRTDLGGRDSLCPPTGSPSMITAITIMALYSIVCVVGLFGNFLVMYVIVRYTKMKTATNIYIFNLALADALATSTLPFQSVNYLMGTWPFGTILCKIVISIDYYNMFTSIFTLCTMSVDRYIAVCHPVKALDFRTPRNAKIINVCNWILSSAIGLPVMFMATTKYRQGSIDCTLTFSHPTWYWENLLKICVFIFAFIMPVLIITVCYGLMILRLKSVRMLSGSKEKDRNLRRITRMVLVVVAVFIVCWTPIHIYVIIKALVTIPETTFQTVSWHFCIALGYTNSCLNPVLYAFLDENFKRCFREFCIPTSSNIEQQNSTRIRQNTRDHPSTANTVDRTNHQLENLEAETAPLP
HTR2A ag conf: confirmation of mouse HTR2A serotonin receptor agonists; CHO-K1 PathHunter beta-arrestin recruitment, luminescence; DMSO 0%, 30 µM serotonin 100%; shares compounds with HTR2A ag; actives 19% (n = 2,300); activation, % at 7.6 µM;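 active = mean activation across triplicates above the hit threshold derived in the original primary screen, cut at about 15% in these data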
Each line names hits and unclear results; the compound was inactive in the other large screens (follow-up assays come after a bar, where shown). Compounds with a hit are over-represented: about 2.4% of the library has one in this group of screens.

CC(=O)Nc1nc(-c2ccc([N+](=O)[O-])cc2)cs1	none
O=C(c1ccco1)N1CCN(Cc2ccccc2Br)CC1	HTR2A ag 16 (no result: Insulin prom up, SR-BI uptake up, SR-BI HDL uptake) | OPRM1 ag inactive | HTR2A ag conf 64
O=C(O)c1cc(O)ccc1N=Nc1ccccc1	none
O=C(c1ccco1)N1CCN(Cc2ccc(F)cc2)CC1	HTR2A ag 20 (no result: Insulin prom up) | OPRM1 ag inactive | HTR2A ag conf 74
Cc1cccc(NC(=O)c2cccc(S(=O)(=O)N(C)C3CCCCC3)c2)n1	none (no result: Insulin prom up, SR-BI uptake up, SR-BI HDL uptake, MIN6 prolif, Calb FLC)
O=C(NNc1ccccc1)c1ccc(Cl)c(Cl)c1	none (no result: Insulin prom up, MIN6 prolif, Calb FLC)
FC(F)(F)c1cccc(CN2CCN(c3ncccn3)CC2)c1	HTR2A ag 20.5 (no result: Insulin prom up) | OPRM1 ag inactive | HTR2A ag conf 65.9
Fc1ccc2nc3[nH]c4ccccc4c3nc2c1	HTR2A ag 22.4 | OPRM1 ag inactive | HTR2A ag conf inactive
CCN(CC)S(=O)(=O)c1cccc(NC(=O)CN2C(=O)c3ccc([N+](=O)[O-])cc3C2=O)c1	HTR2A ag 18.1 | OPRM1 ag inactive | HTR2A ag conf inactive
CCOC(=O)C1(C)CCN1C(=O)/C=C/c1ccccc1 (stereo not given)	none (no result: Insulin prom up, SR-BI uptake up, SR-BI HDL uptake, MIN6 prolif, Calb FLC)
CCOc1cc(CN2CCN(C(=O)c3ccco3)CC2)ccc1OC	HTR2A ag 18 | OPRM1 ag inactive | HTR2A ag conf 71
CCC(=O)N1c2ccc(S(=O)(=O)N3CCCC3)cc2CC1C (stereo not given)	HTR2A ag 15 (no result: Insulin prom up) | OPRM1 ag inactive | HTR2A ag conf inactive
Fc1cccc(CN2CCN(c3ncccn3)CC2)c1	HTR2A ag 41.3 (no result: Calb FLC) | OPRM1 ag inactive | HTR2A ag conf 112.8
COc1ccc(CN2CCN(CC(O)Cn3c4ccccc4c4ccccc43)CC2)cc1 (stereo not given)	HTR2A ag 19 | OPRM1 ag 1.1 | HTR2A ag conf inactive
O=C(Nc1c(F)cccc1F)c1cnc(N2CCN(c3ccccn3)CC2)c2ccccc12	none (no result: Insulin prom up)
COc1cccc(CNCCNC(=O)c2nonc2N)c1	HTR2A ag 18.7 | OPRM1 ag inactive | HTR2A ag conf inactive
Cc1cc(C)nc(NS(=O)(=O)c2ccc(NC(=O)Cc3ccccc3)cc2)n1	none
Cc1cccc(S(=O)(=O)NCCc2cn3ccccc3n2)c1	none
C=CCN(Cc1ccc(OC)c(OC)c1)C(=O)c1cc2cc(F)ccc2[nH]1	HTR2A ag 20.4 (no result: Insulin prom up) | OPRM1 ag inactive | HTR2A ag conf inactive
CCOC(=O)c1c(S(=O)(=O)NCCc2ccc(OC)c(OC)c2)c(C)n(C)c1C	HTR2A ag 16 (no result: Insulin prom up) | OPRM1 ag inactive | HTR2A ag conf inactive
COC(=O)c1cc2c(C)nn(C)c2s1	HTR2A ag 23.2 | OPRM1 ag inactive | HTR2A ag conf inactive
COc1ccc(CCN2CC(C(=O)NCc3nc(C)c(C)s3)CCC2=O)cc1 (stereo not given)	none (no result: Insulin prom up)
COc1ccc(CNC(=S)N2CCN(Cc3ccccc3)CC2)cc1	HTR2A ag 19 | OPRM1 ag inactive | HTR2A ag conf inactive
O=[N+]([O-])c1cccc(CN2CCN(c3ncccn3)CC2)c1	HTR2A ag 14.6 (no result: Insulin prom up) | OPRM1 ag inactive | HTR2A ag conf 59.5
O=C1[C@H](Oc2ccccc2)[C@@H](c2ccccc2)N1c1ccncc1	HTR2A ag 18.3 (no result: Insulin prom up, MIN6 prolif, Calb FLC) | OPRM1 ag inactive | HTR2A ag conf inactive
CC(C)(C)S(=O)(=O)N1Cc2cc(=O)n(Cc3ccccc3)c(CCO)c2[C@H]1CCO	none (no result: Insulin prom up, MIN6 prolif, Calb FLC)
COc1ccc(-c2ccc(C#N)c(SCC(=O)Nc3sc4c(c3C#N)CCC4)n2)cc1	none (no result: SR-BI uptake up, SR-BI HDL uptake)
COc1ccc(CN2C(=O)C(CC(=O)NCCc3ccccn3)CC(C(=O)N3CCCCCC3)=C2C)cc1 (stereo not given)	none (no result: Insulin prom up, SR-BI uptake up, SR-BI HDL uptake, MIN6 prolif, Calb FLC)
Cc1ccn2cc(CCNS(=O)(=O)c3ccc4c(c3)CCCC4)nc2c1	HTR2A ag 25 | OPRM1 ag inactive | HTR2A ag conf inactive
COc1ccc(/C=N/NC(=O)c2ccc(NC(=O)C3CCCCC3)cc2)cc1O	HTR2A ag 20 (no result: Insulin prom up) | OPRM1 ag inactive | HTR2A ag conf inactive
C#CCOCC1CN(C)C(=O)O1 (stereo not given)	none (no result: Insulin prom up, SR-BI uptake up, SR-BI HDL uptake, MIN6 prolif, Calb FLC)
CN(C(=O)c1cccc(NC(=O)Cc2cccc(NC(=O)C3CCCN(C(=O)C4CCC4)C3)c2)c1)C1CCC1 (stereo not given)	none (no result: Insulin prom up, MIN6 prolif, Calb FLC)
O=c1nc2n(CCO)c3ccccc3cc-2c(=O)[nH]1	none (no result: Insulin prom up, MIN6 prolif, Calb FLC)
CCCCCCCC/C=C\CCCCCCCC(=O)NCCc1ccc(O)c(O)c1	HTR2A ag 34 (no result: Insulin prom up, Calb FLC) | OPRM1 ag inactive | HTR2A ag conf 170
COc1ccc(NC(=O)CN(C)C(=O)c2cccc(S(=O)(=O)N3CCN(c4ccc(F)cc4)CC3)c2)cc1	none (no result: Insulin prom up, MIN6 prolif, Calb FLC)
N#Cc1ccc(C(=O)N2CCCC(c3cc(C(=O)NCc4cccnc4)no3)C2)cc1 (stereo not given)	none (no result: Insulin prom up, SR-BI uptake up, SR-BI HDL uptake, MIN6 prolif, Calb FLC)
COCCN(Cc1ccc(OC)cc1)c1c(C)nc2ccc(C(=O)Nc3ccc(NC(C)=O)cc3)cn12	none (no result: Insulin prom up, SR-BI uptake up, SR-BI HDL uptake, MIN6 prolif, Calb FLC)
CC(C)c1nc2oc3c(NCC4CCCO4)ncnc3c2c2c1COC(C)(C)C2 (stereo not given)	none (no result: MIN6 prolif)
O=C1NC[C@@H](CCCCN2C[C@H](Cc3ccc(O)cc3)N(Cc3ccccc3)C(=O)C2=O)N(CCC2CCCCC2)C1=O	none (no result: Insulin prom up, SR-BI uptake up, SR-BI HDL uptake, MIN6 prolif, Calb FLC)
Cc1ccc([C@H]2C(C(=O)O)=CCN2S(=O)(=O)c2ccc(C)cc2)cc1	none (no result: Insulin prom up, SR-BI uptake up, SR-BI HDL uptake, MIN6 prolif, Calb FLC)
COC(=O)[C@@]1(C)[C@H]2C(=O)N(C)C(=O)[C@H]2[C@H]2CN=C(SCc3ccccc3)N21	HTR2A ag 16.8 (no result: Insulin prom up, MIN6 prolif, Calb FLC) | OPRM1 ag inactive | HTR2A ag conf inactive
CC(C)=CCCC(C)=CCN1C(=O)CN(C)C1=O	none (no result: Insulin prom up, SR-BI uptake up, SR-BI HDL uptake, MIN6 prolif, Calb FLC)
Cc1ccc(S(=O)(=O)NCCN(CCNS(=O)(=O)c2ccc(C)cc2)S(C)(=O)=O)cc1	HTR2A ag 24 | OPRM1 ag inactive | HTR2A ag conf inactive
COc1ccc(NS(=O)(=O)N2CCOCC2)cc1	none (no result: Insulin prom up)
CCCc1cnc(N2CCN(C(=S)NC)CC2)nc1	HTR2A ag 17 | OPRM1 ag inactive | HTR2A ag conf inactive
CCCC(=O)NC(c1ccco1)c1cc(Cl)c2cccnc2c1O (stereo not given)	none
CC1CCCCN1C(=O)CSc1nnc(-c2cccs2)o1 (stereo not given)	none (no result: Insulin prom up, SR-BI uptake up, SR-BI HDL uptake)

Compound activity as filed in PubChem.
